Here are results for 9 compounds from ChEMBL document CHEMBL1138474, “Modulation of the transient receptor potential vanilloid channel TRPV4 by 4alpha-phorbol esters: a structure-activity study” (J Med Chem, 2009).

Assay [1] deals with Transient receptor potential cation channel subfamily V member 4 (Mus musculus, UniProt Q9EPK8). Put plainly: (§1) Activation of mouse wild type TRPV4 expressed in HEK293 cells assessed as increase in intracellular calcium concentration. In kind it is cell-based. The method in brief:
(§2)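 mTRPV4 (wild type or the Y556A, S557A or W586A TM3-4 mutant) in pCAGGS/Ires-GFP was transiently transfected into HEK293 cells and incubated overnight. GFP-positive cells on poly-L-lysine coverslips were loaded with 4 µM Fura-2 AM for 30 min at 37 °C and perfused with Krebs solution (1.5 mM CaCl2, pH 7.4). The 340/380 nm ratio (510 nm emission) gave ∆Fura-2 ratio. EC50 came from a Hill fit, >15 cells, three transfections.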
Background: Calcium flux is commonly read through the fluorescence of an indicator in the cells.

Assay [2] concerns HEK293. Briefly: Effect on intracellular calcium level in non transfected HEK293 cells assessed as increase in fura-2 ratio. In kind it is functional, cell-based. The following applies: Homo sapiens. The method in brief: (§3)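 GFP-negative cells from the same coverslips as the mTRPV4-transfected HEK293 cells served as untransfected controls. Cells were loaded with 4 µM Fura-2 AM for 30 min at 37 °C and perfused with Krebs solution (pH 7.4). ∆Fura-2 ratio was taken as (Rt−Rt0)/Rt0 from 340/380 nm excitation, with background subtracted.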

Assay [3] addresses Transient receptor potential cation channel subfamily V member 4 (Mus musculus, UniProt Q9EPK8, S557A). Briefly: Activation of mouse TRPV4 S557A mutant expressed in HEK293 cells assessed as increase in intracellular calcium concentration. It is filed as cell-based. An outline of the steps:
as §2

For assay [4], the target named is Transient receptor potential cation channel subfamily V member 4 (Mus musculus, UniProt Q9EPK8, W586A). Put plainly: Activation of mouse TRPV4 W586A mutant expressed in HEK293 cells assessed as increase in intracellular calcium concentration. In kind it is cell-based. An outline of the steps: as §2
Transient receptor potential cation channel subfamily V member 4 (Mus musculus, UniProt Q9EPK8, W586A), sequence (Q9EPK8 whole entry W586A): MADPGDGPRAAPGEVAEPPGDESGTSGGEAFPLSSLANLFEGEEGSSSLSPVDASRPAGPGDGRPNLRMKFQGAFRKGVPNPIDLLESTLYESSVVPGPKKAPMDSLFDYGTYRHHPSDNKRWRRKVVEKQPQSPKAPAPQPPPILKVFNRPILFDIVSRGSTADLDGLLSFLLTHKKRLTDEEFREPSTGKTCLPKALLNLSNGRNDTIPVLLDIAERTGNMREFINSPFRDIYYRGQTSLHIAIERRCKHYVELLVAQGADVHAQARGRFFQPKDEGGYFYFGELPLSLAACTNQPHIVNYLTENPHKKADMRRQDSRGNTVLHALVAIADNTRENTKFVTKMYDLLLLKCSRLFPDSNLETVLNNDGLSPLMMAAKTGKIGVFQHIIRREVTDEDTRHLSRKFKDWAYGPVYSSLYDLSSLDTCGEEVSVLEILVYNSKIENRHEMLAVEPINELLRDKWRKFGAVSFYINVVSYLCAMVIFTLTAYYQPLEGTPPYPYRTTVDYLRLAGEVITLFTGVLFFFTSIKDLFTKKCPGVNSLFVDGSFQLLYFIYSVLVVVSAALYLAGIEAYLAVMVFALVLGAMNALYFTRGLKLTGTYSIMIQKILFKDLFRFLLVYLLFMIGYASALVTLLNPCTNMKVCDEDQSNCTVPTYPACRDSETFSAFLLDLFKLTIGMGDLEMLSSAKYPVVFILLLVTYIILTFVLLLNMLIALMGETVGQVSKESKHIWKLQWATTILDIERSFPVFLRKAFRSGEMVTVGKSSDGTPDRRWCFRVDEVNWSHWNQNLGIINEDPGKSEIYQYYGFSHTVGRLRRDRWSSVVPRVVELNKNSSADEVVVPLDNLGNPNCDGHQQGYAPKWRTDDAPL
The target in assay [5] is Transient receptor potential cation channel subfamily V member 4 (Mus musculus, UniProt Q9EPK8, Y556A). Briefly: Activation of mouse TRPV4 Y556A mutant expressed in HEK293 cells assessed as increase in intracellular calcium concentration. In kind it is cell-based. The method in brief:
as §2

For assay [6], the target named is Transient receptor potential cation channel subfamily V member 4 (Mus musculus) (UniProt Q9EPK8). Put plainly: Activation of mouse wild type TRPV4 expressed in HEK293 cells assessed as outward-inward rectifying current density at 500 nM at a holding potential of 100 mV by whole cell patch-clamp assay in absence of calcium. In kind it is cell-based. The method in brief:
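Whole-cell patch clamp was run on mTRPV4-transfected HEK293 cells using ramps from -100 to +100 mV. CaCl2 was omitted from both solutions. Bath (mM): 150 NaCl, 6 CsCl, 1 MgCl2, 10 glucose, 10 HEPES, pH 7.4. Pipette (mM): 20 CsCl, 100 aspartate, 1 MgCl2, 10 HEPES, 4 Na-ATP, 10 BAPTA, pH 7.4. Agonist was added to the bath. Five cells, >2 transfections.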

Assay [7] has the same target. Described as §1. In kind it is cell-based. An outline of the steps:
as §2

The target is the same in assay [8]. Briefly: Activation of mouse wild type TRPV4 expressed in HEK293 cells assessed as outward-inward rectifying current density at 500 nM at a holding potential of 100 mV by whole cell patch-clamp assay in presence of calcium. In kind it is cell-based. An outline of the steps:
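Whole-cell patch clamp was run on mTRPV4-transfected HEK293 cells using ramps from -100 to +100 mV. Bath (mM): 150 NaCl, 6 CsCl, 1 MgCl2, 5 CaCl2, 10 glucose, 10 HEPES, pH 7.4. Pipette (mM): 20 CsCl, 100 aspartate, 1 MgCl2, 10 HEPES, 4 Na-ATP, 10 BAPTA, free Ca2+ buffered to 200 nM, pH 7.4. Agonist was added to the bath. Five cells, >2 transfections.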
For orientation: In patch-clamp work, channel activity is measured electrically.

Assay [9] relates to HEK293. Briefly: Effect on intracellular calcium level in non transfected HEK293 cells. Particulars: Homo sapiens. It is filed as functional, cell-based. The method in brief:
as §3

The target of assay [10] is Transient receptor potential cation channel subfamily V member 4 (Mus musculus) (UniProt Q9EPK8). Put plainly: Activation of mouse wild type TRPV4 expressed in HEK293 cells assessed as increase in intracellular calcium concentration at 1 uM in presence of TRP antagonist ruthenium red. In kind it is functional, cell-based. An outline of the steps: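 Single-cell fura-2 imaging was done on GFP-positive HEK293 cells transiently expressing mTRPV4, perfused with Krebs buffer (1.5 mM CaCl2, pH 7.4). Agonist at 1 µM was applied in the bath, and ruthenium red 1 µM was added to the extracellular solution as indicated. The read-out was the 340/380 nm ratio change. Three independent experiments were run.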
Transient receptor potential cation channel subfamily V member 4 (Mus musculus), sequence (Q9EPK8 whole entry, the tested form may be a part): as the sequence (Q9EPK8 whole entry W586A) above, with A586W counted along it

Calls of active or inactive are those of the source. No cut-off for these calls is given here.

Transient receptor potential cation channel subfamily V member 4 (Mus musculus, UniProt Q9EPK8), sequence (Q9EPK8 whole entry, the tested form may be a part): as the sequence (Q9EPK8 whole entry W586A) above, with A586W counted along it
Transient receptor potential cation channel subfamily V member 4 (Mus musculus, UniProt Q9EPK8, Y556A), sequence (Q9EPK8 whole entry Y556A): as the sequence (Q9EPK8 whole entry W586A) above, with Y556A, A586W counted along it
Transient receptor potential cation channel subfamily V member 4 (Mus musculus, UniProt Q9EPK8, S557A), sequence (Q9EPK8 whole entry S557A): as the sequence (Q9EPK8 whole entry W586A) above, with S557A, A586W counted along it

With `CCCCCCCC(=O)O[C@@H]1[C@@H](C)[C@@]2(O)[C@@H](C=C(CO)C[C@@]3(O)C(=O)C(C)=C[C@@H]23)[C@@H]2C(C)(C)[C@]12OC(=O)CCCCCCC`, the EC50 (usually the concentration at which the effect is half-maximal) in [1] is greater than 50000 nM.

On to `CCCCCCCCCC(=O)O[C@@H]1[C@@H](C)[C@]2(O)[C@@H]3C=C(C)C(=O)[C@@H]3CC(CO)=C[C@H]2[C@@H]2C(C)(C)[C@]12OC(=O)CCCCCCCCC`, for which, in assay [1], the EC50 is greater than 50000 nM.

On to `CCCCCCCCCC(=O)O[C@@H]1[C@@H](C)[C@@]2(O)[C@@H](C=C(CO)C[C@@]3(O)C(=O)C(C)=C[C@@H]23)[C@@H]2C(C)(C)[C@]12OC(=O)CCCCCCCCC`, for which the result in assay [2] was Active. In addition, the EC50 in assay [1] is 370 nM; in assay [3] it was 320 nM; in assay [4], greater than 6000 nM; in assay [5], 6300 nM.

In the case of `CCCCCCCCCC(=O)O[C@@]12[C@H](O)[C@@H](C)[C@@]3(O)[C@@H](C=C(CO)C[C@@]4(O)C(=O)C(C)=C[C@@H]34)[C@@H]1C2(C)C`, in assay [2], the outcome was Active. For the same compound, in assay [1], the EC50 was found to be 450 nM.

On to `CCCCCC(=O)O[C@@H]1[C@@H](C)[C@@]2(O)[C@@H](C=C(CO)C[C@@]3(O)C(=O)C(C)=C[C@@H]23)[C@@H]2C(C)(C)[C@]12OC(=O)CCCCC`, for which the Activity in assay [6] is 806; in assay [7] it was “Dose-dependent effect”; in assay [8] it was 354. In addition, the EC50 in assay [1] came out at 70 nM; in assay [3] it was 360 nM; in assay [4] it was 2840 nM; in assay [5], 2790 nM. For the same compound, the outcome in assay [9] and in assay [10] was inactive.

For the compound `CCCC(=O)O[C@@H]1[C@@H](C)[C@@]2(O)[C@@H](C=C(CO)C[C@]3(O)C(=O)C(C)=C[C@@H]23)[C@@H]2C(C)(C)[C@]12OC(=O)CCC`, the EC50 in assay [1] was 22500 nM.

In the case of `CCCCCCCCCCCCCC(=O)O[C@@H]1[C@@H](C)[C@@]2(O)[C@@H](C=C(CO)C[C@@]3(O)C(=O)C(C)=C[C@@H]23)[C@@H]2C(C)(C)[C@]12OC(=O)CCCCCCCCCCCCC`, the EC50 in [1] was found to be 2830 nM.

Regarding `CC(=O)O[C@@H]1[C@@H](C)[C@@]2(O)[C@@H](C=C(CO)C[C@@]3(O)C(=O)C(C)=C[C@@H]23)[C@@H]2C(C)(C)[C@]12OC(C)=O`, the EC50 in [1] is greater than 50000 nM.

As to `CCCCCCCCC(=O)O[C@@H]1[C@@H](C)[C@@]2(O)[C@@H](C=C(CO)C[C@@]3(O)C(=O)C(C)=C[C@@H]23)[C@@H]2C(C)(C)[C@]12OC(=O)CCCCCCCC`, the EC50 in [1] was greater than 50000 nM.
